Test results taken from ChEMBL document CHEMBL5715959, “Inhibition of histone methyltransferase EZH2 in Schistosoma mansoni in vitro by GSK343 reduces egg laying and decreases the expression of genes implicated in DNA replication and noncoding RNA metabolism” (2018).
Activity calls are given as the source filed them. The calls are words filed in the database; no cut-off is given here.

Assays:
Schistosoma mansoni [1] = experiment: Antischistosomal activity against adult Schistosoma mansoni assessed as increased H3K27ac level at 20 uM incubated for 48 hrs by Western blotting analysis; type: functional, organism-based
Procedure, shortened: (§1)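 Fifty adult worm pairs were treated 48 h with 20 μM GSK343 or vehicle in supplemented RPMI/10% FBS, then lysed in Triton buffer. Nuclear pellets were acid-extracted overnight in 0.25 M HCl at 4°C and histones were TCA-concentrated. 10 μg went on 15% SDS-PAGE and nitrocellulose, probed with anti-H3K27me3, K9ac, K27ac or K4me3, then IRDye secondaries; infrared densitometry was normalized to anti-H3. Three biological replicates; t-test.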

Schistosoma mansoni [2] = experiment: Cytotoxicity against Schistosoma mansoni assessed as decrease in viability at 20 uM incubated for 2 days relative to control; conditions: time 2 day
Schistosoma mansoni [3] = experiment: Cytotoxicity against adult Schistosoma mansoni assessed as reduction in ATP quantification at 50 uM incubated for 48 hrs by CellTiter-Glo Luminescent assay relative to control; type: functional; parameters: scale not given: the % may be the effect or the level left
Procedure, shortened: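 Worm pairs in supplemented RPMI (10% FBS, 37°C, 5% CO2) exposed 48 h to compound or 0.1% DMSO. ATP measured by luminescence in freshly lysed worms and expressed as % of vehicle signal; three replicate experiments, 10 pairs each, mean ± SD.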

Schistosoma mansoni [4] = experiment: Antischistosomal activity against adult Schistosoma mansoni assessed as altered motility at 50 uM incubated for 12 hrs by inverted microscope analysis; type: functional, organism-based
Procedure, shortened: (§2)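 Paired adult worms were cultured in RPMI/10% FBS with antibiotics at 37°C, 5% CO2, with GSK343 or 0.1% DMSO. They were viewed by inverted microscope at 3, 6, 12, 24 and 48 h. Motility was scored on a 0–3 scale (3 full movement, 1.5 partial or immobile but alive, 0 dead); death meant no movement over more than 2 min. Pairing was recorded. Three experiments, each with 10 pairs; mean ± SD.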

Schistosoma mansoni [5] = experiment: Antischistosomal activity against adult Schistosoma mansoni assessed as reduction in pairing of couples at 20 uM incubated for 48 hrs by inverted microscope analysis relative to control; type: functional; parameters: scale not given: the % may be the effect or the level left; procedure, shortened: as §2
Schistosoma mansoni [6] = experiment: Antischistosomal activity against Schistosoma mansoni assessed as increased caspase 3/7 activity at 20 uM incubated for 48 hrs by Caspase 3/7 reagent based luminescence assay; type: functional
Procedure, shortened: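 2,000 schistosomula per well were kept in supplemented M169 with 20 μM GSK343 or 0.1% DMSO for 48 h. Medium was replaced, reporter lysis buffer added, then Caspase-Glo 3/7 reagent for 3 h in the dark with agitation before reading luminescence. The negative control lacked reagent. Three experiments, each with 20,000 schistosomula.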

Schistosoma mansoni [7] = experiment: Antischistosomal activity against adult Schistosoma mansoni assessed as increased H3K9ac level at 20 uM incubated for 48 hrs by Western blotting analysis; type: functional, organism-based; procedure, shortened: as §1
Schistosoma mansoni [8] = experiment: Antischistosomal activity against Schistosoma mansoni assessed as developmental changes at 20 uM incubated for 24 hrs by scanning electron microscopy analysis; type: functional, organism-based
Procedure, shortened: (§3)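 Newly transformed schistosomula were held 16 h in M169 with 2% FBS, serotonin, hypoxanthine, hydrocortisone, triiodothyronine and antibiotics at 37°C, 5% CO2, at 2,000 per well. They were then exposed to 20 μM GSK343 or 0.1% DMSO for 24 and 48 h. Fixation was modified Karnovsky (pH 7.4) with 1% osmium post-fix, then ethanol dehydration, critical-point drying, gold coating and SEM. Lengths came from three experiments, each with 20 schistosomula.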

Schistosoma mansoni [9] = experiment: Cytotoxicity against juvenile Schistosoma mansoni assessed as decrease in viability at 10 to 20 uM incubated for 48 hrs by CellTiter-Glo Luminescent assay relative to control; type: functional; conditions: dose 10-20 µM
Procedure, shortened: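 Perfused juvenile worms cultured in supplemented RPMI (10% FBS, 37°C, 5% CO2), exposed 24 or 48 h to compound or 0.1% DMSO. Total parasite ATP read by luminescence, given as % of vehicle; three replicate experiments of 10 juveniles each, mean ± SD.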

Schistosoma mansoni [10] = experiment: Antischistosomal activity against adult female Schistosoma mansoni assessed as presence of peeling in dorsal region at 20 uM incubated for 24 to 48 hrs by scanning electron microscopy analysis; type: functional, organism-based; conditions: time 24-48 hrs
Procedure, shortened: (§4)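 Adult couples were taken by perfusion into supplemented RPMI, one couple per well, and adapted 2 h at 37°C, 5% CO2. They were exposed to 20 μM GSK343 or 0.1% DMSO for 24 and 48 h. Fixation used modified Karnovsky with osmium post-fix, followed by ethanol dehydration, critical-point drying, gold sputtering and scanning electron microscopy of tegument surfaces.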

Schistosoma mansoni [11] = experiment: Antischistosomal activity against female Schistosoma mansoni assessed as down-regulated p14 mRNA level at 20 uM incubated for 48 hrs by RT-qPCR analysis; type: functional, organism-based
Schistosoma mansoni [12] = experiment: Antischistosomal activity against Schistosoma mansoni assessed as increased H3K27me1 level in schistosomula at 20 uM incubated for 48 hrs by Western blotting analysis; type: functional, organism-based
Procedure, shortened: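 About 10,000 schistosomula were treated 48 h with 20 μM GSK343 or vehicle, then sonicated in Triton X-100 lysis buffer with PMSF and protease inhibitors. Supernatant nuclear extract (BCA-quantified, 10 μg) was run on 15% SDS-PAGE and blotted to nitrocellulose. Blots were probed with mark-specific monoclonal antibodies, then IRDye secondaries; infrared imaging was used and signals were normalized to total H3. t-test.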

Schistosoma mansoni [13] = experiment: Antischistosomal activity against adult male Schistosoma mansoni assessed as morphological alterations in anterior and posterior regions at 20 uM incubated for 48 hrs by scanning electron microscopy analysis; type: functional, organism-based; procedure, shortened: as §4
Schistosoma mansoni [14] = experiment: Antischistosomal activity against Schistosoma mansoni assessed as schistosomula living cells at 10 to 50 uM incubated for 24 to 72 hrs by fluorescein diacetate staining based fluorescence microscope analysis; type: functional, organism-based; conditions: dose 10-50 µM, time 24-72 hrs
Procedure, shortened: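 Schistosomula were cultured in supplemented M169 with 10–50 μM GSK343 or 0.1% DMSO for 24, 48 and 72 h. A fresh well set was used per time point, with 2 μg/mL propidium iodide (dead) plus 0.5 μg/mL fluorescein diacetate (live) added. Parasites were read immediately by light and fluorescence microscopy; percent viable was computed against total parasites. About 3600 schistosomula per condition over four biological replicates; 70% ethanol served as positive control.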

Schistosoma mansoni [15] = experiment: Antischistosomal activity against juvenile Schistosoma mansoni assessed as presence of blisters in dorsal tegument at 20 to 50 uM incubated for 48 hrs by scanning electron microscopy analysis; type: functional, organism-based; conditions: dose 20-50 µM
Procedure, shortened: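 Juvenile worms recovered by perfusion, five per well in supplemented RPMI (10% FBS, antibiotics, 37°C, 5% CO2), 2 h adaptation, then exposed 48 h to compound or 0.1% DMSO. Fixed in modified Karnovsky reagent (pH 7.4), washed in cacodylate buffer, post-fixed 1 h in 1% osmium tetroxide, ethanol-dehydrated, critical-point dried, gold-sputtered and imaged by scanning electron microscopy.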

Schistosoma mansoni [16] = experiment: Antischistosomal activity against adult Schistosoma mansoni assessed as drastic reduction in pairing of couples at 50 uM incubated for 3 hrs by inverted microscope analysis relative to control; type: functional; parameters: scale not given: the % may be the effect or the level left; procedure, shortened: as §2
Schistosoma mansoni [17] = experiment: Antischistosomal activity against Schistosoma mansoni assessed as increased length of schistosomula at 20 uM incubated for 24 to 48 hrs by scanning electron microscopy analysis; type: functional; conditions: time 24-48 hrs; procedure, shortened: as §3
Schistosoma mansoni [18] = experiment: Antischistosomal activity against Schistosoma mansoni assessed as change in size at 20 uM incubated for 24 hrs by scanning electron microscopy analysis; type: functional, organism-based; procedure, shortened: as §3

With CCCc1cc(C)[nH]c(=O)c1CNC(=O)c1cc(-c2ccnc(N3CCN(C)CC3)c2)cc2c1cnn2C(C)C the Activity (Schistosoma mansoni [1]) was “Active”, the Activity (Schistosoma mansoni [2]) was under 20% and the Activity (Schistosoma mansoni [3]) was under 20%. For the same compound, the Activity (Schistosoma mansoni [4]) was “Active”, the Activity (Schistosoma mansoni [5]) was about 50% and the “fold change (FC)” value (Schistosoma mansoni [6]) was 17. For the same compound, the Activity (Schistosoma mansoni [7]) was “Active”, the Activity (Schistosoma mansoni [8]) was “inactive” and the Activity (Schistosoma mansoni [9]) was 20%. The Activity (Schistosoma mansoni [10]) was “Active”, the Activity (Schistosoma mansoni [11]) was “Active” and the Activity (Schistosoma mansoni [12]) was “Active”. The Activity (Schistosoma mansoni [13]) was “inactive”, the Activity (Schistosoma mansoni [14]) was “Active” and the Activity (Schistosoma mansoni [15]) was “Active”. For the same compound, the Activity (Schistosoma mansoni [16]) was about 0%, the “fold change (FC)” value (Schistosoma mansoni [17]) was 1.1 and the Activity (Schistosoma mansoni [18]) was “inactive”.
